Reference: ChEMBL document CHEMBL1143410, “Antiviral and anti-inflammatory effects of rosmarinic acid in an experimental murine model of Japanese encephalitis” (Antimicrob Agents Chemother, 2007)
Calls of active or inactive are those of the source. The rule behind the calls is not given here.

Key:
Mus musculus [1] = assay: Antiinflammatory activity in Japanese encephalitis virus GP78 infected BALB/c mouse assessed as increase in IkappaB-alpha levels at 25 mg/kg, ip twice daily after 8 to 9 days relative to control; assay type: functional, organism-based; design: dose 25 mg/kg
Procedure, shortened: (§1)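 BALB/c mice (4–5 weeks, either sex; 15 per group) received RA dissolved in PBS at 25 mg/kg i.p. twice daily. Dosing began one day after infection and continued until the first untreated infected mouse died. Brain protein (10 μg) was Western blotted with pNF-κB, IκB-α and Cox-2 antibodies (1:1,000), using β-tubulin as loading reference and HRP chemiluminescence detection. Groups were compared by one-way ANOVA with Bonferroni post hoc tests.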

Mus musculus [2] = assay: Antiinflammatory activity in Japanese encephalitis virus GP78 infected BALB/c mouse assessed as decrease in virus-induced MCP1 levels at 25 mg/kg, ip twice daily after 8 to 9 days relative to control; assay type: functional; conditions: route intraperitoneal
Procedure, shortened: (§2)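 BALB/c mice (4–5 weeks, either sex; 15 per group) were dosed with RA in PBS at 25 mg/kg i.p. twice daily, from day 1 after infection until the first untreated infected mouse died. IL-12, TNF-α, IFN-γ, MCP-1 and IL-6 in brain tissue lysates were quantified with a mouse cytometric bead array. Statistics used one-way ANOVA with Bonferroni post hoc comparisons.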

Mus musculus [3] = assay: Antiinflammatory activity in Japanese encephalitis virus GP78 infected BALB/c mouse assessed as decrease in Cox2 levels at 25 mg/kg, ip twice daily after 8 to 9 days relative to control; assay type: functional, organism-based; design: dose 25 mg/kg; procedure, shortened: as §1
Mus musculus [4] = assay: Antiinflammatory activity in Japanese encephalitis virus GP78 infected BALB/c mouse assessed as decrease in virus-induced IL6 levels at 25 mg/kg, ip twice daily after 8 to 9 days relative to control; assay type: functional; conditions: route intraperitoneal; procedure, shortened: as §2
Mus musculus [5] = assay: Antiinflammatory activity in Japanese encephalitis virus GP78 infected BALB/c mouse assessed as decrease in virus-induced TNFalpha levels at 25 mg/kg, ip twice daily after 8 to 9 days relative to control; assay type: functional; conditions: route intraperitoneal; procedure, shortened: as §2
Mus musculus [6] = assay: Antiinflammatory activity in Japanese encephalitis virus GP78 infected BALB/c mouse assessed as decrease in virus-induced IL12 levels at 25 mg/kg, ip twice daily after 8 to 9 days relative to control; assay type: functional; conditions: route intraperitoneal; procedure, shortened: as §2
[7] = test system: Japanese encephalitis virus; assay: Antiviral activity against Japanese encephalitis virus GP78 infected BALB/c mouse assessed as reduction in mortality rate at 25 mg/kg, ip twice daily administered 1 day post viral-challenge; assay type: functional; design: scale not given: the % may be the effect or the level left; conditions: route intraperitoneal
Procedure, shortened: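 Survival was followed in infected BALB/c mice (4–5 weeks, either sex; 15 per group). Animals received RA in PBS at 25 mg/kg i.p. twice daily, from day 1 post-infection until the first untreated infected animal died. Symptoms (limb paralysis, tremor, piloerection, stiffening) were recorded alongside deaths.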

Mus musculus [8] = assay: Antiinflammatory activity in Japanese encephalitis virus GP78 infected BALB/c mouse assessed as decrease in virus-induced IFN-gamma levels at 25 mg/kg, ip twice daily after 8 to 9 days relative to control; assay type: functional; conditions: route intraperitoneal; procedure, shortened: as §2
BV-2 [9] = assay: Antiinflammatory activity in Japanese encephalitis virus GP78 infected mouse BV2 cells assessed as decrease in virus-induced IFN-gamma levels at 25 uM after 18 hrs by Western blot relative to control; assay type: functional
[10] = test system: Japanese encephalitis virus; assay: Antiviral activity against Japanese encephalitis virus GP78 infected BALB/c mouse assessed as reduction of activated microglia in mouse brain at 25 mg/kg, ip twice daily; assay type: functional, organism-based; design: dose 25 mg/kg
Procedure, shortened: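 RA was given at 25 mg/kg i.p. twice daily to infected BALB/c mice. Mice were perfused with PBS containing 7 U/ml heparin, then with 2.5% paraformaldehyde. Cryostat brain sections were stained for Iba-1, and star-shaped activated microglia were counted.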

BV-2 [11] = assay: Antiinflammatory activity in Japanese encephalitis virus GP78 infected mouse BV2 cells assessed as decrease in virus-induced MCP1 levels at 25 uM after 18 hrs by Western blot relative to control; assay type: functional
[12] = test system: Japanese encephalitis virus; assay: Antiviral activity against Japanese encephalitis virus GP78 infected BALB/c mouse assessed as inhibition of viral proteins in mouse brain at 25 mg/kg, ip twice daily after 8 to 9 days by immunoblot; assay type: functional, organism-based; design: dose 25 mg/kg
BV-2 [13] = assay: Antiinflammatory activity in Japanese encephalitis virus GP78 infected mouse BV2 cells assessed as decrease in virus-induced TNFalpha levels at 25 uM after 18 hrs by Western blot relative to control; assay type: functional
Mus musculus [14] = assay: Toxicity in BALB/c mouse assessed as behavioral activity at 25 mg/kg, ip twice daily; assay type: organism-based; design: dose 25 mg/kg, route intraperitoneal; conditions: in vivo
Procedure, shortened: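 Uninfected BALB/c mice (4–5 weeks, either sex; 15 per group) received RA alone, dissolved in PBS, at 25 mg/kg i.p. twice daily. Behavior was observed and compared with a PBS-injected control group.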

[15] = test system: Japanese encephalitis virus; assay: Antiviral activity against Japanese encephalitis virus GP78 infected BALB/c mouse assessed as inhibition of viral mRNA transcript in mouse brain at 25 mg/kg, ip twice daily after 8 to 9 days; assay type: functional, organism-based; design: dose 25 mg/kg
Mus musculus [16] = assay: Antiinflammatory activity in Japanese encephalitis virus GP78 infected BALB/c mouse assessed as decrease in phosphorylated NF-kappaB levels at 25 mg/kg, ip twice daily after 8 to 9 days relative to control; assay type: functional, organism-based; design: dose 25 mg/kg; procedure, shortened: as §1
BV-2 [17] = assay: Antiinflammatory activity in Japanese encephalitis virus GP78 infected mouse BV2 cells assessed as decrease in virus-induced IL6 levels at 25 uM after 18 hrs by Western blot relative to control; assay type: functional
BV-2 [18] = assay: Antiinflammatory activity in Japanese encephalitis virus GP78 infected mouse BV2 cells assessed as decrease in virus-induced IL12 levels at 25 uM after 18 hrs by Western blot relative to control; assay type: functional

Question: `O=C(/C=C/c1ccc(O)c(O)c1)O[C@H](Cc1ccc(O)c(O)c1)C(=O)O` [ROSMARINIC ACID] was tested. Which Activity (Mus musculus [1]) did it give?
Answer: Active

Question: What about the “fold change (FC)” value (Mus musculus [2]) of the same molecule?
Answer: 100

Question: What about the Activity (Mus musculus [3]) of the same molecule?
Answer: Active

Question: What about the “fold change (FC)” value (Mus musculus [4]) of the same molecule?
Answer: 9

Question: What about the “fold change (FC)” value (Mus musculus [5]) of the same molecule?
Answer: 18

Question: What about the “fold change (FC)” value (Mus musculus [6]) of the same molecule?
Answer: 5

Question: What about the Activity [7] of the same molecule?
Answer: 20%

Question: What about the “fold change (FC)” value (Mus musculus [8]) of the same molecule?
Answer: 6

Question: And the “fold change (FC)” value (BV-2 [9])?
Answer: 12

Question: What about the Activity [10] of the same molecule?
Answer: Active

Question: And the “fold change (FC)” value (BV-2 [11])?
Answer: 25

Question: And the Activity [12]?
Answer: Active

Question: What about the “fold change (FC)” value (BV-2 [13]) of the same molecule?
Answer: 14

Question: What about the Activity (Mus musculus [14]) of the same molecule?
Answer: Non-toxic

Question: And the Activity [15]?
Answer: Active

Question: And the Activity (Mus musculus [16])?
Answer: Active

Question: And the “fold change (FC)” value (BV-2 [17])?
Answer: 12.5

Question: And the “fold change (FC)” value (BV-2 [18])?
Answer: 13
